Reference: ChEMBL document CHEMBL1123225, “Opioid agonist and antagonist bivalent ligands. The relationship between spacer length and selectivity at multiple opioid receptors” (J Med Chem, 1986)
Starred links: 1 amine or outer side, 2 acyl side, 3 side chain; linkers in the order of their positions; H or OH if unused. Positions of bridges follow the written chain, without caps; N, C: chain ends. Residues, ends and D or L forms follow the SMILES beside them. Chains are numbered I, II in the order given. *: point of attachment. Naltrexamine(6β) = Oc1ccc2c3c1O[C@H]1[C@H](N*)CC[C@@]4(O)[C@@H](C2)N(CC2CC2)CC[C@]314; Suc = O=C(CCC(=O)[*:2])[*:1]

Tests used:
[1] = molecular target: Mu-type opioid receptor (Cavia porcellus) (UniProt P97266); experiment: Affinity comparison to [3H]naloxone for Opioid receptor mu 1 in guinea pig brain membrane; assay type: cell membranes
Mu-type opioid receptor = Mu-type opioid receptor (Cavia porcellus, UniProt P97266); experiment: Displacement of [3H]naloxone from Opioid receptor mu 1 in guinea pig brain membrane; assay type: cell membranes
[2] = molecular target: Opioid receptors; mu & kappa (Homo sapiens, UniProt P41145+P35372); experiment: Activity against opioid receptor in guinea pig ileum longitudinal muscle; assay type: functional, tissue-based, Cavia porcellus; details: target entry is the homologue from another species
Method in brief: (§1)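 Electrically stimulated guinea pig ileum longitudinal muscle, with agonist inhibition measured. Ligands were incubated 30 min before testing. Potency ratio = morphine IC50 / compound IC50 on the same tissue. The relative value divides the bivalent potency ratio by the monovalent potency ratio. Each value is the mean of at least three replicate experiments.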

[3] = Potency ratio is the ratio of morphine IC50 to that of compound on same tissue; method in brief: as §1
[4] = Relative potency is the bivalent potency ratio divided by monovalent potency ratio; method in brief: as §1
[5] = (§2) Relative potency is the IC5O in presence of bivalent ligand divided by IC50 in presence of monovalent ligand relative to EK
Method in brief: (§3)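 Antagonism in electrically stimulated guinea pig ileum. Antagonist at 10 nM was incubated 30 min, then morphine (μ) or ethylketazocine (κ) concentration–response was run. IC50 ratio = agonist IC50 with antagonist / control IC50 in the same preparation without antagonist. Relative potency = bivalent IC50 ratio / monovalent IC50 ratio. Selectivity = EK IC50 ratio / morphine IC50 ratio.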

[6] = Relative potency is the IC5O in presence of bivalent ligand divided by IC50 in presence of monovalent ligand relative to morphine; method in brief: as §3
[7] = (§4) Selectivity ratio is expressed as EK IC50 ratio divided by morphine IC50 ratio; method in brief: as §3
[8] = molecular target: T1, Opioid receptors; mu/kappa/delta (Homo sapiens) (UniProt P41145+P41143+P35372); experiment: IC50 of ethylketazocine (EK) in the presence of the antagonist (10 nM) divided by the control IC50 (same preparation without antagonist) in guinea pig ileum; assay type: functional, tissue-based; details: Cavia porcellus, target entry is the homologue from another species; method in brief: as §3
[9] = molecular target: T1, Opioid receptors; mu/kappa/delta (Homo sapiens); experiment: IC50 of the morphine in the presence of the antagonist (10 nM) divided by the control IC50 (same preparation without antagonist) in guinea pig ileum; assay type: functional, tissue-based; details: Cavia porcellus, target entry is the homologue from another species; method in brief: as §3
[10] = molecular target: T1, Opioid receptors; mu/kappa/delta (Homo sapiens); experiment: Relative potency is the IC50 in presence of bivalent ligand divided by IC50 in presence of monovalent ligand relative to morphine; details: Cavia porcellus; method in brief: as §3
[11] = molecular target: T1, Opioid receptors; mu/kappa/delta (Homo sapiens); experiment: as §2; assay type: protein assay; details: Cavia porcellus; method in brief: as §3
[12] = molecular target: T1, Opioid receptors; mu/kappa/delta (Homo sapiens); experiment: as §4; assay type: protein assay; details: Cavia porcellus; method in brief: as §3

T1 sequence (P35372 whole entry, looked up): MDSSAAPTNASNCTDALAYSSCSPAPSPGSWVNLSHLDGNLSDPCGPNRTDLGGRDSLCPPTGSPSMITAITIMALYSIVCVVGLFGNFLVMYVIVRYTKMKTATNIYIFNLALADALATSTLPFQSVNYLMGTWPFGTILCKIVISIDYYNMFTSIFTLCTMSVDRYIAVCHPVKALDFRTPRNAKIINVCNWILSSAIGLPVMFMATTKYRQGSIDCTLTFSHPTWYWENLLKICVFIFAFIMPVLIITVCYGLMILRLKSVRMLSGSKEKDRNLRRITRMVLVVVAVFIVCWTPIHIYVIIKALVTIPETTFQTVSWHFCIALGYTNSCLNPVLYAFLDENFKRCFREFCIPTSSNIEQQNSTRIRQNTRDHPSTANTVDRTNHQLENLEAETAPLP
T1 sequence (P41143 whole entry, looked up): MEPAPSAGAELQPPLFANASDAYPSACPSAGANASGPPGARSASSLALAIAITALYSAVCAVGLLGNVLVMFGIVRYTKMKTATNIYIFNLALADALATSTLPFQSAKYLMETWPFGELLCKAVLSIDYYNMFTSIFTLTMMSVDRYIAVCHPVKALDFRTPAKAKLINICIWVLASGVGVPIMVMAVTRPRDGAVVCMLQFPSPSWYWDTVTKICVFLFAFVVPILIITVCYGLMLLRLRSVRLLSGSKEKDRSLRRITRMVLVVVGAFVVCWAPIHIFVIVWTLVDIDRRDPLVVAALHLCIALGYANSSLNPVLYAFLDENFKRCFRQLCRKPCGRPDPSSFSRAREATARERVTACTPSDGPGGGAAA
T1 sequence (P41145 whole entry, looked up): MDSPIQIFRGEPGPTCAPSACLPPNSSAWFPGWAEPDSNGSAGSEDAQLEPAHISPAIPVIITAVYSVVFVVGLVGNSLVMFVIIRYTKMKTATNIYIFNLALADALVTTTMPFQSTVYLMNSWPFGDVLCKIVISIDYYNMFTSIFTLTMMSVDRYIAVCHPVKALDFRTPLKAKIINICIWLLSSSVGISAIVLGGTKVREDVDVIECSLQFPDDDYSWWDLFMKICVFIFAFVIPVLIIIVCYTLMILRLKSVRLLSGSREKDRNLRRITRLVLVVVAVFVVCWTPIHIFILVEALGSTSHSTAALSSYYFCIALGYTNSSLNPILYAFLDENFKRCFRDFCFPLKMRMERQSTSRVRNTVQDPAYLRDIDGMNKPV
Chain of Mu-type opioid receptor (P97266 whole entry): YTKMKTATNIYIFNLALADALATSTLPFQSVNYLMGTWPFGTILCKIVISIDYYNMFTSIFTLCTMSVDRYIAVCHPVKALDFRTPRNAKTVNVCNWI
Chain of Mu-type opioid receptor (Cavia porcellus) (P97266 whole entry): as above

SMILES | Relative affinity [1] | Ki (Mu-type opioid receptor) | IC50 [2] | Potency ratio [3] | Ratio [4] | Ratio [5] | Ratio [6] | Selectivity ratio [7] | IC50 ratio [8] | IC50 ratio [9] | Ratio [10] | Ratio [11] | Selectivity ratio [12]
CN1CC[C@]23c4c5ccc(O)c4O[C@H]2[C@@H](NC(=O)CCC(=O)N[C@H]2CC[C@@]4(O)[C@H]6Cc7ccc(O)c8c7[C@@]4(CCN6C)[C@H]2O8)CC[C@@]3(O)[C@H]1C5 | 3.6 | 50 nM | 30.2 nM | 4.6 | 2.4 |  |  |  |  |  |  |  | 
CN1CC[C@]23c4c5ccc(O)c4O[C@@H]2[C@H](NC(=O)CNC(=O)CNC(=O)CCC(=O)NCC(=O)NCC(=O)N[C@@H]2CC[C@]4(O)[C@H]6Cc7ccc(O)c8c7[C@@]4(CCN6C)[C@@H]2O8)CC[C@]3(O)[C@H]1C5 | 6.3 | 10 nM | 6.3 nM | 8 | 3.5 |  |  |  |  |  |  |  | 
CN1CC[C@]23c4c5ccc(O)c4O[C@@H]2[C@H](NC(=O)CNC(=O)CCC(=O)NCC(=O)N[C@@H]2CC[C@]4(O)[C@H]6Cc7ccc(O)c8c7[C@@]4(CCN6C)[C@@H]2O8)CC[C@]3(O)[C@H]1C5 | 3.5 | 18 nM | 19.2 nM | 5.8 | 2.5 |  |  |  |  |  |  |  | 
CC(=O)N[C@@H]1CC[C@@]2(O)[C@H]3Cc4ccc(O)c5c4[C@@]2(CCN3C)[C@H]1O5 | 1 | 63 nM | 45.9 nM | 2.3 | 1 |  |  |  |  |  |  |  | 
CN1CC[C@]23c4c5ccc(O)c4O[C@@H]2[C@H](NC(=O)CNC(=O)CNC(=O)CNC(=O)CCC(=O)NCC(=O)NCC(=O)NCC(=O)N[C@@H]2CC[C@]4(O)[C@H]6Cc7ccc(O)c8c7[C@@]4(CCN6C)[C@@H]2O8)CC[C@]3(O)[C@H]1C5 | 2.9 | 22 nM | 12.6 nM | 3.9 | 1.7 |  |  |  |  |  |  |  | 
CN1CC[C@]23c4c5ccc(O)c4O[C@H]2[C@@H](NC(=O)CNC(=O)CNC(=O)CCC(=O)NCC(=O)NCC(=O)N[C@H]2CC[C@@]4(O)[C@H]6Cc7ccc(O)c8c7[C@@]4(CCN6C)[C@H]2O8)CC[C@@]3(O)[C@H]1C5 | 12.9 | 14 nM | 3.9 nM | 36 | 18.9 |  |  |  |  |  |  |  | 
O=C(CCC(=O)NCC(=O)N[C@@H]1CC[C@@]2(O)[C@H]3Cc4ccc(O)c5c4[C@@]2(CCN3CC2CC2)[C@H]1O5)NCC(=O)N[C@@H]1CC[C@@]2(O)[C@H]3Cc4ccc(O)c5c4[C@@]2(CCN3CC2CC2)[C@H]1O5 | 0.6 | 2.3 nM |  |  |  | 18.6 | 10.6 | 0.4 |  |  |  |  | 
O=C(CCC(=O)NCC(=O)NCC(=O)NCC(=O)N[C@@H]1CC[C@@]2(O)[C@H]3Cc4ccc(O)c5c4[C@@]2(CCN3CC2CC2)[C@H]1O5)NCC(=O)NCC(=O)NCC(=O)N[C@@H]1CC[C@@]2(O)[C@H]3Cc4ccc(O)c5c4[C@@]2(CCN3CC2CC2)[C@H]1O5 | 0.9 | 1.6 nM |  |  |  | 6.8 | 11.4 | 0.1 |  |  |  |  | 
CN1CC[C@]23c4c5ccc(O)c4O[C@H]2[C@@H](NC(=O)CNC(=O)CNC(=O)CNC(=O)CCC(=O)NCC(=O)NCC(=O)NCC(=O)N[C@H]2CC[C@@]4(O)[C@H]6Cc7ccc(O)c8c7[C@@]4(CCN6C)[C@H]2O8)CC[C@@]3(O)[C@H]1C5 | 5.3 | 34 nM | 25.1 nM | 5.5 | 2.9 |  |  |  |  |  |  |  | 
CN1CC[C@]23c4c5ccc(O)c4O[C@@H]2[C@H](NC(=O)CCC(=O)N[C@@H]2CC[C@]4(O)[C@H]6Cc7ccc(O)c8c7[C@@]4(CCN6C)[C@@H]2O8)CC[C@]3(O)[C@H]1C5 | 2.7 | 23 nM | 15.7 nM | 4.3 | 1.9 |  |  |  |  |  |  |  | 
O=C(CCC(=O)N[C@@H]1CC[C@@]2(O)[C@H]3Cc4ccc(O)c5c4[C@@]2(CCN3CC2CC2)[C@H]1O5)N[C@@H]1CC[C@@]2(O)[C@H]3Cc4ccc(O)c5c4[C@@]2(CCN3CC2CC2)[C@H]1O5 | 0.8 | 1.7 nM |  |  |  | 25.3 | 5.1 | 1.1 |  |  |  |  | 
CN1CC[C@]23c4c5ccc(O)c4O[C@H]2[C@@H](NC(=O)CNC(=O)CCC(=O)NCC(=O)N[C@H]2CC[C@@]4(O)[C@H]6Cc7ccc(O)c8c7[C@@]4(CCN6C)[C@H]2O8)CC[C@@]3(O)[C@H]1C5 | 4.1 | 44 nM | 22 nM | 4 | 2.1 |  |  |  |  |  |  |  | 
O=C(CCC(=O)NCC(=O)NCC(=O)NCC(=O)NCC(=O)N[C@@H]1CC[C@@]2(O)[C@H]3Cc4ccc(O)c5c4[C@@]2(CCN3CC2CC2)[C@H]1O5)NCC(=O)NCC(=O)NCC(=O)NCC(=O)N[C@@H]1CC[C@@]2(O)[C@H]3Cc4ccc(O)c5c4[C@@]2(CCN3CC2CC2)[C@H]1O5 (I: GGGG-{Naltrexamine(6β)} / II: GGGG-{Naltrexamine(6β)}; linker I:N-II:N via Suc) |  |  |  |  |  |  |  |  | 7.2 | 40.7 | 7.5 | 6 | 0.2
O=C(CCC(=O)NCC(=O)NCC(=O)N[C@@H]1CC[C@@]2(O)[C@H]3Cc4ccc(O)c5c4[C@@]2(CCN3CC2CC2)[C@H]1O5)NCC(=O)NCC(=O)N[C@@H]1CC[C@@]2(O)[C@H]3Cc4ccc(O)c5c4[C@@]2(CCN3CC2CC2)[C@H]1O5 | 0.9 | 1.5 nM |  |  |  | 10.7 | 33.5 | 0.2 |  |  |  |  | 
